Experimental data: ChEMBL document CHEMBL4033652, “Design, synthesis, and pharmacological evaluation of 4-azolyl-benzamide derivatives as novel GPR52 agonists” (Bioorg Med Chem, 2017)
Activity calls are given as the source filed them. No cut-off for these calls is given here.

Experiments:
[1] = biological target: T1, G-protein coupled receptor 52 (Homo sapiens, UniProt Q9Y2T5); assay: Agonist activity at human GPR52 expressed in CHO cells assessed as increase in cAMP level after 30 mins by AlphaScreen assay; type: functional, cell-based
In short: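 CHO cells stably expressing human GPR52 (10,000/well) exposed to compound at various concentrations, 30 min, 37°C, in HBSS with 5 mM HEPES pH 7.6, 0.5% BSA, 100 µM IBMX and 100 µM Ro20-1724. AlphaScreen acceptor/donor beads added overnight at room temperature. Response expressed relative to a reference benzofuran agonist (100%). EC50 from mean curves, n = 2–4, 95% CI.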

[2] = biological target: T1, G-protein coupled receptor 52; assay: Agonist activity at human GPR52 expressed in CHO cells assessed as increase in cAMP level after 30 mins by AlphaScreen assay relative to (N-(2-hydroxyethyl)-3-(2-(3-(trifluoromethyl)benzyl)-1-benzofuran-4-yl)benzamide); type: functional, cell-based
In short: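 CHO cells stably expressing human GPR52, 10,000 cells per well, exposed to compound 30 min at 37°C in HBSS with 5 mM HEPES pH 7.6, 0.5% BSA, 100 µM IBMX and 100 µM Ro20-1724. cAMP measured by AlphaScreen with acceptor and biotinylated donor beads after overnight room-temperature incubation. Emax set relative to the reference benzofuran benzamide (100%). EC50 taken from mean curves, n = 2–4, with 95% CI.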

[3] = Oral bioavailability in Sprague-Dawley rat at 1 mg/kg administered as cassette dose by LC-MS/MS analysis; type: ADME, organism-based; settings: in vivo
In short: (§1)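 Cassette dosing in non-fasted male SD rats (n = 3): i.v. 0.1 mg/kg or p.o. 1 mg/kg. Plasma prepared from blood, deproteinized, centrifuged, supernatant measured by LC/MS/MS. AUC taken over 0–8 h.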

[4] = AUC (0 to 8 hrs) in Sprague-Dawley rat at 1 mg/kg, po administered as cassette dose by LC-MS/MS analysis; type: ADME, organism-based; parameters: time < 8 hr, dose 1 mg/kg, route oral; settings: in vivo; in short: as §1
[5] = Total clearance in Sprague-Dawley rat at 0.1 mg/kg, iv or 1 mg/kg, po administered as cassette dose by LC/MS/MS analysis; type: ADME, organism-based; settings: in vivo; in short: as §1
[6] = Ratio of AUC (0 to 24 hrs) in ICR mouse brain to plasma at 10 mg/kg, po; type: ADME, organism-based; settings: brain and plasma, read-out: Ratio AUC
[7] = Metabolic stability in human liver microsomes at 1 uM after 15 to 30 mins in presence of NADPH by LC/MS/MS analysis; type: ADME, microsome; settings: read-out: Stability
In short: (§2)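 Human, rat or mouse liver microsomes (0.2 mg/mL protein) incubated with test compound at 1 µmol/L in 50 mmol/L phosphate buffer pH 7.4. Reaction started with an NADPH-generating system, run 15 and 30 min at 37°C, stopped with acetonitrile. Duplicates. Parent compound loss measured by LC/MS/MS.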

[8] = Metabolic stability in rat liver microsomes at 1 uM after 15 to 30 mins in presence of NADPH by LC/MS/MS analysis; type: ADME, microsome; settings: read-out: Stability; in short: as §2
[9] = Metabolic stability in mouse liver microsomes at 1 uM after 15 to 30 mins in presence of NADPH by LC/MS/MS analysis; type: ADME, microsome; settings: read-out: Stability; in short: as §2
[10] = Cmax in ICR mouse plasma at 10 mg/kg, po by LC/MS/MS analysis; type: ADME, organism-based; parameters: dose 10 mg/kg, route oral
In short: (§3)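 Male ICR mice dosed orally at 10 or 30 mg/kg as a suspension in 0.5% methylcellulose. Blood and brain taken at 0.25, 0.5, 1, 2, 4, 8 and 24 h, n = 3 per time point. Plasma separated; brain homogenized in saline. Samples mixed with acetonitrile, centrifuged, supernatant quantified by LC/MS/MS.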

[11] = Cmax in ICR mouse brain at 10 mg/kg, po by LC/MS/MS analysis; type: ADME, organism-based; parameters: dose 10 mg/kg, route oral; in short: as §3
[12] = Cmax in ICR mouse plasma at 30 mg/kg, po by LC/MS/MS analysis; type: ADME, organism-based; parameters: dose 30 mg/kg, route oral; in short: as §3
[13] = Cmax in ICR mouse brain at 30 mg/kg, po by LC/MS/MS analysis; type: ADME, organism-based; parameters: dose 30 mg/kg, route oral; in short: as §3
[14] = Tmax in ICR mouse plasma at 10 mg/kg, po by LC/MS/MS analysis; type: ADME, organism-based; in short: as §3
[15] = Tmax in ICR mouse brain at 10 mg/kg, po by LC/MS/MS analysis; type: ADME, organism-based; in short: as §3
[16] = Tmax in ICR mouse plasma at 30 mg/kg, po by LC/MS/MS analysis; type: ADME, organism-based; in short: as §3
[17] = Tmax in ICR mouse brain at 30 mg/kg, po by LC/MS/MS analysis; type: ADME, organism-based; in short: as §3
[18] = AUC (0 to 24 hrs) in ICR mouse plasma at 10 mg/kg, po by LC/MS/MS analysis; type: ADME, organism-based; parameters: time < 24 hr, dose 10 mg/kg, route oral; in short: as §3
Brain [19] = assay: AUC (0 to 24 hrs) in ICR mouse brain at 10 mg/kg, po by LC/MS/MS analysis; type: ADME, organism-based; parameters: time < 24 hr, dose 10 mg/kg, route oral; settings: in vivo; in short: as §3
[20] = AUC (0 to 24 hrs) in ICR mouse plasma at 30 mg/kg, po by LC/MS/MS analysis; type: ADME, organism-based; parameters: time < 24 hr, dose 30 mg/kg, route oral; in short: as §3
Brain [21] = assay: AUC (0 to 24 hrs) in ICR mouse brain at 30 mg/kg, po by LC/MS/MS analysis; type: ADME, organism-based; parameters: time < 24 hr, dose 30 mg/kg, route oral; settings: in vivo; in short: as §3
[22] = Ratio of AUC (0 to 24 hrs) in ICR mouse brain to plasma at 30 mg/kg, po; type: ADME, organism-based; settings: brain and plasma, read-out: Ratio AUC
[23] = MRT in ICR mouse plasma at 10 mg/kg, po by LC/MS/MS analysis; type: ADME, organism-based; in short: as §3
[24] = MRT in ICR mouse brain at 10 mg/kg, po by LC/MS/MS analysis; type: ADME, organism-based; in short: as §3
[25] = MRT in ICR mouse plasma at 30 mg/kg, po by LC/MS/MS analysis; type: ADME, organism-based; in short: as §3
[26] = MRT in ICR mouse brain at 30 mg/kg, po by LC/MS/MS analysis; type: ADME, organism-based; in short: as §3
[27] = Protein binding in ICR mouse plasma at 1 uM after 24 hrs by LC/MS/MS based equilibrium dailysis method; type: ADME, cell-free; settings: read-out: PPB (converted)
In short: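 Plasma from male ICR mice spiked with compound at a final 1 µmol/L. Equilibrium dialysis (MWCO 6–8 kDa) against PBS for 24 h at room temperature. Both sides quantified by LC-MS/MS; bound fraction calculated from the plasma and PBS concentrations.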

[28] = biological target: D(1A) dopamine receptor (Homo sapiens) (UniProt P21728); assay: Inhibition of dopamine D1 receptor (unknown origin) at 10 uM
dopamine D2L receptor = dopamine D2L receptor (Homo sapiens, UniProt P14416); assay: Inhibition of dopamine D2L receptor (unknown origin) at 10 uM
[29] = biological target: 5-hydroxytryptamine receptor 2A (Homo sapiens) (UniProt P28223); assay: Inhibition of 5-HT2 receptor (unknown origin) at 10 uM
Homo sapiens = organism: Homo sapiens; assay: Inhibition of AMPA receptor (unknown origin) at 10 uM
[30] = biological target: Glutamate [NMDA] receptor (Homo sapiens) (UniProt Q05586+Q12879+Q13224+O15399+O60391+Q14957+Q8TCU5); assay: Inhibition of NMDA receptor (unknown origin) at 10 uM
Mus musculus [31] = assay: Anti-psychotic activity in ICR mouse assessed as inhibition of methamphetamine-induced hyperlocomotion at 10 mg/kg, po pretreated for 60 mins followed by methamphetamine administration measured after 150 mins; type: functional, organism-based
In short: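 Male ICR mice aged 7–8 weeks, housed singly in activity-monitor cages and habituated 60 min. Compound given p.o. (1–30 mg/kg range tested). Methamphetamine 2 mg/kg s.c. given 60 min later. Activity counts recorded for 150 min after compound dosing. Mean ± SEM, t-test and Williams test.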

[32] = biological target: G-protein coupled receptor 52 (Mus musculus, UniProt P0C5J4); assay: Agonist activity at mouse GPR52
[33] = biological target: G-protein coupled receptor 52 (Mus musculus) (UniProt P0C5J4); assay: Agonist activity at mouse GPR52 relative to (N-(2-hydroxyethyl)-3-(2-(3-(trifluoromethyl)benzyl)-1-benzofuran-4-yl)benzamide)
Mus musculus [34] = assay: Toxicity in ICR mouse model of methamphetamine-induced hyperlocomotion assessed as cataleptogenic effect at 10 mg/kg, po; type: organism-based; settings: in vivo

T1 sequence (Q9Y2T5 whole entry): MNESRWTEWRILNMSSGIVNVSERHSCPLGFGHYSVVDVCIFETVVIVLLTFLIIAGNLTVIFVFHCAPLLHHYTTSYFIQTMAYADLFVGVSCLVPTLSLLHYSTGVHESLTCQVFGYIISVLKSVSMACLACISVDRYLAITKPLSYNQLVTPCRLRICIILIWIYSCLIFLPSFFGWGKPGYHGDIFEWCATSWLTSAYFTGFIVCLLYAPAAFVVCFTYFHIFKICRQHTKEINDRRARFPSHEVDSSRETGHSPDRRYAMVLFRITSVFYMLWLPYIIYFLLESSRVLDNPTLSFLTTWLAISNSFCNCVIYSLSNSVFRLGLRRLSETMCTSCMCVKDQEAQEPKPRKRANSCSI
5-hydroxytryptamine receptor 2A (Homo sapiens), sequence (P28223 whole entry): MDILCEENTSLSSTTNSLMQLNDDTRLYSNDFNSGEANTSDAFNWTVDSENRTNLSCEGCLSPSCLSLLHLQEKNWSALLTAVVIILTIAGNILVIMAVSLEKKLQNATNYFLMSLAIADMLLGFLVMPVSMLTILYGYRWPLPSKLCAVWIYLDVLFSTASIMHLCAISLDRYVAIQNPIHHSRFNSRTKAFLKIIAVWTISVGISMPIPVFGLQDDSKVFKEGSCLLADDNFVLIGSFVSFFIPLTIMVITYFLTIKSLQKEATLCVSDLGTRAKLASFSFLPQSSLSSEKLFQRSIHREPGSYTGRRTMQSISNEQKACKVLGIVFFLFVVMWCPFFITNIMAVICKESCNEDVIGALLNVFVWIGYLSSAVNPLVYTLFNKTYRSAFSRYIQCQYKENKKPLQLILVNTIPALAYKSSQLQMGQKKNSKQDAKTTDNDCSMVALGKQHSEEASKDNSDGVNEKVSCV
dopamine D2L receptor, sequence (P14416 whole entry): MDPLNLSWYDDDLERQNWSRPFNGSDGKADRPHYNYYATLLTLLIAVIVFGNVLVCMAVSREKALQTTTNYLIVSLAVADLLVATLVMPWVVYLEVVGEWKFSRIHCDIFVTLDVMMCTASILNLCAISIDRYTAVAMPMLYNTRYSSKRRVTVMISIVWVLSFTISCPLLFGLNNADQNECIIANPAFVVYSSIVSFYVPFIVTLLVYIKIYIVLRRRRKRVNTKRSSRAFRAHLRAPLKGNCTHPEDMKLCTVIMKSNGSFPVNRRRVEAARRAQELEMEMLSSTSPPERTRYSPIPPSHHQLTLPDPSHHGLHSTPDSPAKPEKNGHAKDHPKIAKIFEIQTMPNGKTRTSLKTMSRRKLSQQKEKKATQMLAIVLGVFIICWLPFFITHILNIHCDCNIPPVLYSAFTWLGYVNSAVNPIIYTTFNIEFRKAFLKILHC
G-protein coupled receptor 52 (Mus musculus), sequence (P0C5J4 whole entry): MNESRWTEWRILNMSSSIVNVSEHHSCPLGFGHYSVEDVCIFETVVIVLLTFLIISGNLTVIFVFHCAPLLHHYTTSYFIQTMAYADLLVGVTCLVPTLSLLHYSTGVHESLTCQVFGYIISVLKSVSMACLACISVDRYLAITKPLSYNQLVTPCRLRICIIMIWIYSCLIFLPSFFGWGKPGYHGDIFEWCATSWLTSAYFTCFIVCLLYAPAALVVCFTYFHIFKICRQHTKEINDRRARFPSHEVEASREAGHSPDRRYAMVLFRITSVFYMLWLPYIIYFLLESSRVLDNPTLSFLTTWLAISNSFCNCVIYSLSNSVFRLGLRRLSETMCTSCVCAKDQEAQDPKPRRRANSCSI
G-protein coupled receptor 52 (Mus musculus, UniProt P0C5J4), sequence (P0C5J4 whole entry): as above
D(1A) dopamine receptor (Homo sapiens), sequence (P21728 whole entry): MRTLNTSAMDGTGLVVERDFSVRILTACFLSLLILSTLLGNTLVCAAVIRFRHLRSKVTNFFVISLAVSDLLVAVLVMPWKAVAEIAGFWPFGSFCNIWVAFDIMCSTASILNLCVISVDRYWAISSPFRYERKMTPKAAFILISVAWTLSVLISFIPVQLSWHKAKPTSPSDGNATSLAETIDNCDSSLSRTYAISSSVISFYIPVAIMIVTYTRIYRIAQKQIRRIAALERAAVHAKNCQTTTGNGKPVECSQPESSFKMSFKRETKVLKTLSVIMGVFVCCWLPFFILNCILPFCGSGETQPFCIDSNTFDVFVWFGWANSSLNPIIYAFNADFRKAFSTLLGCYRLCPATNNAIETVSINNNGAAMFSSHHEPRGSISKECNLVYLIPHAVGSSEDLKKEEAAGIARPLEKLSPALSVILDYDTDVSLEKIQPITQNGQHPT

Cc1cc(-c2sc(Cc3ccccc3Cl)nc2C)ccc1C(N)=O
EC50 [1]: 3900 nM | Emax [2]: 51%

Cc1cc(-c2sc(Cc3cccc(C(F)(F)F)c3)nc2C)ccc1C(N)=O
EC50 [1]: 73 nM | Emax [2]: 86%

Cc1cc(-c2sc(Cc3ccc(Cl)cc3)nc2C)ccc1C(N)=O
EC50 [1]: 210 nM | Emax [2]: 60%

Cc1cc(-c2sc(Cc3cc(F)cc(C(F)(F)F)c3)nc2C)ccc1C(N)=O
EC50 [1]: 11 nM | Emax [2]: 93% | bioavailability [3]: 14% | AUC(0-t) at 8 h [4]: 60.5 ng·h/mL | clearance [5]: 39.5 mL/min/kg

Cc1cc(-c2cc(Cc3cc(F)cc(C(F)(F)F)c3)nn2C)ccc1C(N)=O
EC50 [1]: 23 nM | Emax [2]: 123% | bioavailability [3]: 30.5% | AUC(0-t) at 8 h [4]: 155 ng·h/mL | clearance [5]: 32.9 mL/min/kg

Cc1nc(Cc2cccc(C(F)(F)F)c2)sc1-c1ccc(C(N)=O)c(F)c1
EC50 [1]: 380 nM | Emax [2]: 84%

COc1cccc(Cc2nc(C)c(-c3ccc(C(N)=O)c(C)c3)s2)c1
EC50 [1]: 160 nM | Emax [2]: 85%

Cc1cc(C(N)=O)ccc1-c1sc(Cc2cccc(C(F)(F)F)c2)nc1C
EC50 [1]: 1400 nM | Emax [2]: 87%

Cc1cc(-c2sc(Cc3cccc(N(C)C)c3)nc2C)ccc1C(N)=O
EC50 [1]: 690 nM | Emax [2]: 101%

Cc1cc(-c2sc(Cc3cccc(Cl)c3)nc2C)ccc1C(N)=O
EC50 [1]: 130 nM | Emax [2]: 75%

Cc1cc(-n2nc(Cc3cc(F)cc(C(F)(F)F)c3)nc2C)ccc1C(N)=O [TP-024]
Kp [6]: 1.53 | EC50 [1]: 75 nM | Emax [2]: 122% | bioavailability [3]: 53.8% | AUC(0-t) at 8 h [4]: 384 ng·h/mL | clearance [5]: 23.5 mL/min/kg | microsomal CLint at 1 µM [7]: 17 µL/min/mg | microsomal CLint at 1 µM [8]: 9 µL/min/mg | microsomal CLint at 1 µM [9]: 24 µL/min/mg | Cmax [10]: 688 ng/mL | Cmax [11]: 1020 ng/g | Cmax [12]: 1210 ng/mL | Cmax [13]: 2330 ng/g | Tmax [14]: 0.5 h | Tmax [15]: 0.5 h | Tmax [16]: 1 h | Tmax [17]: 1 h | AUC(0-t) at 24 h [18]: 2430 ng·h/mL | AUC (Brain [19]): 3.731 µg·h/g | AUC(0-t) at 24 h [20]: 6200 ng·h/mL | AUC (Brain [21]): 10.414 µg·h/g | Kp [22]: 1.68 | MRT [23]: 2.29 h | MRT [24]: 2.06 h | MRT [25]: 3.54 h | MRT [26]: 3.25 h | fraction unbound at 24 h, 1 µM [27]: 0.199 | inhibition [28]: < 50% | inhibition at 10 µM (dopamine D2L receptor): < 50% | inhibition [29]: < 50% | inhibition (Homo sapiens): < 50% | inhibition [30]: < 50% | inhibition (Mus musculus [31]): Active | EC50 [32]: 71 nM | Emax [33]: 114% | Activity (Mus musculus [34]): Non-Toxic
